# Laboratory results as given in ChEMBL document CHEMBL1147453, “3,4-Dihydroquinazoline derivatives as novel selective T-type Ca2+ channel blockers” (Bioorg Med Chem Lett, 2004).
# What was measured:
# [1] = target: Voltage-dependent T-type calcium channel subunit alpha-1H (Homo sapiens) (UniProt O95180); assay: In vitro inhibitory effect on alpha-1H T-type [Ca2+] channels expressed in Xenopus oocytes at 100 uM; format: functional, cell-based; conditions: Oocyte
# How it was run: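 Preliminary screen at 100 µM on α1H T-type Ca2+ channels expressed in Xenopus oocytes, recorded by two-electrode voltage clamp. Output is percent inhibition of current.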
# [2] = target: T1, Voltage-dependent T-type calcium channel subunit alpha-1G (Homo sapiens, UniProt O43497); assay: Concentration of the compounds required for inhibition of HEK293 cells (alpha1G T-type); format: functional, cell-based
# [3] = target: T1, Voltage-dependent T-type calcium channel subunit alpha-1G; assay: In vitro inhibition of alpha-1G T-type [Ca2+] channels expressed in HEK293 cells at 10 uM; format: functional, cell-based
# How it was run: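 Whole-cell patch clamp on HEK293 cells expressing α1G T-type Ca2+ channels, test compound at 10 µM. Percent inhibition of T-type current reported as mean ± SEM from repeated runs (n ≥ 3).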
# [4] = target: T1, Voltage-dependent T-type calcium channel subunit alpha-1G; assay: In vitro inhibition of alpha-1G T-type [Ca2+] channels expressed in HEK293 cells; format: functional, cell-based
# How it was run: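 α1G T-type Ca2+ currents recorded in HEK293 cells by whole-cell patch clamp. IC50 is the molar concentration giving 50% inhibition of α1G current, obtained by fitting raw data to dose–response curves.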
# [5] = Inhibition of LVA T-type [Ca2+] channels of major pelvic ganglion (MPG) neurons at 10 uM; format: functional
# How it was run: (§1)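 Major pelvic ganglion (MPG) neurons, compound at 10 µM. Percent inhibition measured for both LVA (T-type) and HVA (N-type) Ca2+ currents, as part of an ion-channel selectivity screen that also covered Na+ channels.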
# [6] = target: Voltage-dependent N-type calcium channel subunit alpha-1B (Homo sapiens) (UniProt Q00975); assay: Inhibition of HVA N-type [Ca2+] channels of major pelvic ganglion (MPG) neurons at 10 uM; format: functional; how it was run: as §1
# Voltage-dependent N-type calcium channel subunit alpha-1B (Homo sapiens), sequence (Q00975 whole entry, looked up): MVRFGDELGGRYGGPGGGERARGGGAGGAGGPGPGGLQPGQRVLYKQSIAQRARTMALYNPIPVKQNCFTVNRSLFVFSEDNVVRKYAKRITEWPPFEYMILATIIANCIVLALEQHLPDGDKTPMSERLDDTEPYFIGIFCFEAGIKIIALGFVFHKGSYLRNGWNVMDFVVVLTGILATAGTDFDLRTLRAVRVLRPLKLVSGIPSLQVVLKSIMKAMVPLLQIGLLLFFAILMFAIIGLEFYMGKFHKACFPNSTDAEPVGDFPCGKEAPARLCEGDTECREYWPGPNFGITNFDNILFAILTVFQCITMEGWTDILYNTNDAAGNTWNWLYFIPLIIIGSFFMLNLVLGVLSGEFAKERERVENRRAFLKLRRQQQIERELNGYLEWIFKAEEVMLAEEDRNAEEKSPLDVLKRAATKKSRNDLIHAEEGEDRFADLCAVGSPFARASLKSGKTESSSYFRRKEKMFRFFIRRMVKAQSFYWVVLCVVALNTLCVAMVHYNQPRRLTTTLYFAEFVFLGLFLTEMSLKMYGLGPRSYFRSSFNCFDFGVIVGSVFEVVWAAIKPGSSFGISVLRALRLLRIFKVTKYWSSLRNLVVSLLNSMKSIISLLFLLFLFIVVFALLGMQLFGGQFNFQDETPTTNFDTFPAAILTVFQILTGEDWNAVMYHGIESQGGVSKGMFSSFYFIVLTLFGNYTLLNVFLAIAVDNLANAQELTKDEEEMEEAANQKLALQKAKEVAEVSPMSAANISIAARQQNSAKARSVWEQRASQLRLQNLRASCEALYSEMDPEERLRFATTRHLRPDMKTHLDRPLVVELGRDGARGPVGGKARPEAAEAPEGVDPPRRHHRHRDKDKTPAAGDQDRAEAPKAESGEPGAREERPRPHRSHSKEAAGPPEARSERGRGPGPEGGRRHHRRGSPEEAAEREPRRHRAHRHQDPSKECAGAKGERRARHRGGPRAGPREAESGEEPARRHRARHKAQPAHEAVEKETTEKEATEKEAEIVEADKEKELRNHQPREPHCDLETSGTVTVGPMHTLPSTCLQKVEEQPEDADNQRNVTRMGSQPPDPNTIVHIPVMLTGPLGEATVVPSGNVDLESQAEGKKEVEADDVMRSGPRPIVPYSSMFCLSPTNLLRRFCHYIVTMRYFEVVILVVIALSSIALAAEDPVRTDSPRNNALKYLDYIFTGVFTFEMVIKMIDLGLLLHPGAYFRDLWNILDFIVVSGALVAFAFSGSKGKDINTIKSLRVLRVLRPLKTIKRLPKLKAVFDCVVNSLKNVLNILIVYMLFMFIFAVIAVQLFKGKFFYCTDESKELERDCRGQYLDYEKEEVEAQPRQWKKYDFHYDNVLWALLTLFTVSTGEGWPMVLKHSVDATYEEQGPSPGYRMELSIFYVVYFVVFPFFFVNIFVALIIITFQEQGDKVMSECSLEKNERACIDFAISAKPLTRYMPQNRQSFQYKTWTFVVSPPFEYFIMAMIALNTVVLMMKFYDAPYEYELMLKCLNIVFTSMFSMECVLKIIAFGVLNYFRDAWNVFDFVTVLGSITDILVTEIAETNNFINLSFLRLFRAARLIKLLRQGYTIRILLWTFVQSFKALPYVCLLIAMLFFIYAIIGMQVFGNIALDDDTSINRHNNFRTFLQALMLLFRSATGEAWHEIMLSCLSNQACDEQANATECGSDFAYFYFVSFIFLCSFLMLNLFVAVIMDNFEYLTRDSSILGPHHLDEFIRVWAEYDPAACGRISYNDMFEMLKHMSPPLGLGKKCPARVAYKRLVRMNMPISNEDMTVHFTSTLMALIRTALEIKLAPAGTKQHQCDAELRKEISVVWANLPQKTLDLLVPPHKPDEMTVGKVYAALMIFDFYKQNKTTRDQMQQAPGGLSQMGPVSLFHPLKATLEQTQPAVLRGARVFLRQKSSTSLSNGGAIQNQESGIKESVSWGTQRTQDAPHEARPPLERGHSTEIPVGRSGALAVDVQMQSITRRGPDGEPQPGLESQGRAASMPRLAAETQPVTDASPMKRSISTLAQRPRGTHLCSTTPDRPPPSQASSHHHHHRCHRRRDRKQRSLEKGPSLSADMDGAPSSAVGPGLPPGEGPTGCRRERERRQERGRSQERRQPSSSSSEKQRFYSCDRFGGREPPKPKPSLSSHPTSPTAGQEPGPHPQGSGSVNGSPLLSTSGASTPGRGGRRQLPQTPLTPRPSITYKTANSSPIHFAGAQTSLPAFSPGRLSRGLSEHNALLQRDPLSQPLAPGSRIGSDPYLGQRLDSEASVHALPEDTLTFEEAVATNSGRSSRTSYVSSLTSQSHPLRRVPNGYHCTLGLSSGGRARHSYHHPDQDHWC
# Voltage-dependent T-type calcium channel subunit alpha-1H (Homo sapiens), sequence (O95180 whole entry): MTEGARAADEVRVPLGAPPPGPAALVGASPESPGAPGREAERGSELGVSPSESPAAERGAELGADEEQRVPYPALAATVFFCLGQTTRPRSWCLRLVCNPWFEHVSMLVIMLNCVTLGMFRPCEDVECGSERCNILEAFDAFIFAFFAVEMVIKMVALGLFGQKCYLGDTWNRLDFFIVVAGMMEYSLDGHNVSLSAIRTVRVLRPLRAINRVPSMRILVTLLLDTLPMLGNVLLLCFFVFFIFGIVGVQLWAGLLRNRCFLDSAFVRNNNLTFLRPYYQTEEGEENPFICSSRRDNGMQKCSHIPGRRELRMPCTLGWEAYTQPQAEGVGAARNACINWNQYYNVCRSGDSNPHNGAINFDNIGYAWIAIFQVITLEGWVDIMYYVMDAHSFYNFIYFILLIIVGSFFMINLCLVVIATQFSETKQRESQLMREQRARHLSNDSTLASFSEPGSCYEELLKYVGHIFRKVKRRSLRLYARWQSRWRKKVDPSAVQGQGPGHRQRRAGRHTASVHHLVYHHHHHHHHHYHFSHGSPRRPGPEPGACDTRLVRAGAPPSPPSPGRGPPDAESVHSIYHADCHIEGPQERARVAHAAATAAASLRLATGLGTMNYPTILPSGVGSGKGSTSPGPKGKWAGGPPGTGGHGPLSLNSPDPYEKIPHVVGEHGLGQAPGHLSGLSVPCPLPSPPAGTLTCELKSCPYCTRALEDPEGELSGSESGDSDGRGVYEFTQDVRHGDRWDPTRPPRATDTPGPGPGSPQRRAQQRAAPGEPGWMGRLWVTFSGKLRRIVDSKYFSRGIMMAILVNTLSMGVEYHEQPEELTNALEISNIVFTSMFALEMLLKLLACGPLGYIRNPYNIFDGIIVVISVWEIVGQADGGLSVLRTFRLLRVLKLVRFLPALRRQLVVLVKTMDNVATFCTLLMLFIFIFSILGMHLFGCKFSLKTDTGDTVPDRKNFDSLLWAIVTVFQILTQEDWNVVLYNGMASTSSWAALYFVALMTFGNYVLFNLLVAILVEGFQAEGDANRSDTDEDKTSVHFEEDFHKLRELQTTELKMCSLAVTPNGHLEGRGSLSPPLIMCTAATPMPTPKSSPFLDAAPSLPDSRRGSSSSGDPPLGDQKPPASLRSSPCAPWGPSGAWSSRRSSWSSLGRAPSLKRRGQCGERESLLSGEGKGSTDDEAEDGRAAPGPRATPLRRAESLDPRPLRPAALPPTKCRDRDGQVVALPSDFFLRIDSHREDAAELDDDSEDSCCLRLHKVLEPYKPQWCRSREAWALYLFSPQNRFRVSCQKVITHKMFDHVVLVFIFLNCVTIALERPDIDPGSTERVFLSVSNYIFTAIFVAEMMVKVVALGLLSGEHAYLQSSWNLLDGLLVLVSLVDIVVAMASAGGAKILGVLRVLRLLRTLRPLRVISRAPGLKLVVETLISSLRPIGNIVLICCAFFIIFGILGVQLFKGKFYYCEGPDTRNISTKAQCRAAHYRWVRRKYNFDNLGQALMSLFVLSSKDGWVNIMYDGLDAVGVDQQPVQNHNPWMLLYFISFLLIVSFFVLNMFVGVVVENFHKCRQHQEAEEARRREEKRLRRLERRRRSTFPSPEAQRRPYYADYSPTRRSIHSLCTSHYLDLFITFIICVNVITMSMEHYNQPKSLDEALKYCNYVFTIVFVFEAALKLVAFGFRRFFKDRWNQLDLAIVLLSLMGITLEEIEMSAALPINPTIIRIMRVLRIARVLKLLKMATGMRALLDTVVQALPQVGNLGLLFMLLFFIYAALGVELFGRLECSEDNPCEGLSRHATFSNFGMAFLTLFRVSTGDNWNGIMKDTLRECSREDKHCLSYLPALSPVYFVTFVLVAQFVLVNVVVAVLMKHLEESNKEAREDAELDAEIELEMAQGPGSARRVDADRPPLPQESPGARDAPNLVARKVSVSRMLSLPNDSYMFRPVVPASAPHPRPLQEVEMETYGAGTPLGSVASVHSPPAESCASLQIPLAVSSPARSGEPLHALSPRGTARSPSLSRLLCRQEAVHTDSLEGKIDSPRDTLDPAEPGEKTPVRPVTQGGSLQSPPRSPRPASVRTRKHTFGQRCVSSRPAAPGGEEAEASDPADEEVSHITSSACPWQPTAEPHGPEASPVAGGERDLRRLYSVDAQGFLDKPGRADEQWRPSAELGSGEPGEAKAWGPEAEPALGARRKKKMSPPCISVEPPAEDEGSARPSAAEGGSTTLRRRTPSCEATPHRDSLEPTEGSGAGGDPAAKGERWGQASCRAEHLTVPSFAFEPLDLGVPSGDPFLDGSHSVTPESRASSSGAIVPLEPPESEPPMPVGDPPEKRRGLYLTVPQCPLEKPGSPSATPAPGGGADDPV
SMILES,inhibition [1] [%],IC50 [2] [µM],inhibition [3] [%],also measured
O=C(CC1c2ccccc2N=C(N2CCOCC2)N1c1ccccc1)NCc1ccccc1 (stereo unspecified),63.8,21.6,40.5,
O=C(O)CC1c2ccccc2N=C(c2ccccc2)N1c1ccccc1 (stereo unspecified),7.2,,,
COC(=O)CC1c2ccccc2N=C(N2CCOCC2)N1C1CCCCC1 (stereo unspecified),12.2,,,
CN1CCN(C2=Nc3ccccc3C(CC(=O)NCc3ccccc3)N2c2ccccc2)CC1 (stereo unspecified),70.3,35.8,29,
COC(=O)CC1c2ccccc2N=C(N2CCCCC2)N1c1ccccc1 (stereo unspecified),11.5,27.7,18.3,
COC(=O)CC1c2ccccc2N=C(c2ccccc2)N1c1ccccc1 (stereo unspecified),51.5,10.7,,inhibition [4]: 50%
COC(=O)CC1c2ccccc2N=C(N2CCOCC2)N1C(C)C (stereo unspecified),0,,,
COCC(=O)O[C@]1(CCN(C)CCCc2nc3ccccc3[nH]2)CCc2cc(F)ccc2[C@@H]1C(C)C,86,,95.9,
O=C(CC1c2ccccc2N=C(N2CCCCC2)N1c1ccccc1)NCc1ccc([N+](=O)[O-])cc1 (stereo unspecified),91.9,2.5,92.3,inhibition at 10 µM [5]: 37.7%; inhibition [6]: 32.2%
COC(=O)CC1c2ccccc2N=C(N2CCCCC2)N1C(C)C (stereo unspecified),8,,,
COC(=O)CC1c2ccccc2N=C(N2CCN(C)CC2)N1c1ccccc1 (stereo unspecified),15,,,
COC(=O)CC1c2ccccc2N=C(N2CCCCC2)N1C1CCCCC1 (stereo unspecified),27,,,
O=C(O)CC1c2ccccc2N=C(N2CCOCC2)N1c1ccccc1 (stereo unspecified),9,,,
O=C(CC1c2ccccc2N=C(c2ccccc2)N1c1ccccc1)OCc1ccccc1 (stereo unspecified),14.2,,,
O=C(CC1c2ccccc2N=C(N2CCCCC2)N1c1ccccc1)OCc1ccccc1 (stereo unspecified),15.6,,,
CN1CCN(C2=Nc3ccccc3C(CC(=O)O)N2c2ccccc2)CC1 (stereo unspecified),15,,,
Cc1ccc(S(=O)(=O)Nc2ccc(CNC(=O)CC3c4ccccc4N=C(N4CCCCC4)N3c3ccccc3)cc2)cc1 (stereo unspecified),84.7,0.25,89.9,inhibition at 10 µM [5]: 29%; inhibition [6]: 38.7%
O=C(CC1c2ccccc2N=C(N2CCCCC2)N1c1ccccc1)NCc1ccc(NS(=O)(=O)c2ccc(F)cc2)cc1 (stereo unspecified),80.5,0.2,89,inhibition at 10 µM [5]: 49.6%; inhibition [6]: 50.8%
O=C(CC1c2ccccc2N=C(c2ccccc2)N1c1ccccc1)NCc1ccccc1 (stereo unspecified),14.8,,,
O=C(O)CC1c2ccccc2N=C(N2CCCCC2)N1c1ccccc1 (stereo unspecified),8,,,
CN1CCN(C2=Nc3ccccc3C(CC(=O)OCc3ccccc3)N2c2ccccc2)CC1 (stereo unspecified),32.7,,,
O=C(CC1c2ccccc2N=C(N2CCOCC2)N1c1ccccc1)OCc1ccccc1 (stereo unspecified),20.9,,,
COC(=O)CC1c2ccccc2N=C(N2CCN(C)CC2)N1C1CCCCC1 (stereo unspecified),3,,,
COC(=O)CC1c2ccccc2N=C(N2CCN(C)CC2)N1C(C)C (stereo unspecified),0,,,
Nc1ccc(CNC(=O)CC2c3ccccc3N=C(N3CCCCC3)N2c2ccccc2)cc1 (stereo unspecified),66.8,14.4,43.5,inhibition at 10 µM [5]: 4.7%; inhibition [6]: 18.4%
O=C(CC1c2ccccc2N=C(N2CCCCC2)N1c1ccccc1)NCc1ccccc1 (stereo unspecified),77,0.9,90.1,inhibition at 10 µM [5]: 76%; inhibition [6]: 12%
COC(=O)CC1c2ccccc2N=C(N2CCOCC2)N1c1ccccc1 (stereo unspecified),14,,,
